One data set concerns MDA-MB-231. Description: Cytotoxicity against human MDA-MB-231 cells assessed as cell viability by XTT assay. In kind it is functional, cell-based. In a few lines:
(§1)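 Cells were seeded at 5 × 10^4 per well and grown 48 h at 37 °C, 5% CO2, before medium renewal. Drugs were added at a range of concentrations for 24 h. XTT was added for 4 h, then absorbance read at 490 nm against medium-only controls. Viability was plotted versus concentration to estimate EC50 (mean ± SD, n = 3).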

For another data set, the system named is Caco-2. As to the kind of experiment: Cytotoxicity against human Caco-2 cells assessed as cell viability by XTT assay. In kind it is functional, cell-based. In a few lines: as §1
The next data set deals with MCF7. Description: Cytotoxicity against human MCF7 cells assessed as cell viability by XTT assay. In kind it is functional, cell-based. In a few lines:
as §1

The species entered for data set [1] is Sus scrofa. Description: Activity of pig kidney prolidase measured per gram of protein in presence of Cbz-pro. In a few lines:
(§2)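 Pro-MTX (1 mM) hydrolysed by porcine kidney prolidase at 40 °C. Enzyme was first activated 30 min at 40 °C in 50 mM Tris–HCl (pH 8.0) with 200 mM MnCl2 and 30 mM glutathione. Samples were taken at 15 min, 30 min and 1 h and quenched with equal volume 10% TFA. Released proline was assayed colorimetrically (Chinard's reagent, 90 °C 10 min, A495). Inhibitor runs added Cbz-Pro equimolar to substrate.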

Data set [2] is filed under the species Sus scrofa. Description: Activity of pig kidney prolidase measured per gram of protein. In a few lines: as §2
Data set [3] in a line: Chemical stability of the compound in phosphate buffer saline of pH 7.4. Type of data set: physicochemical.
In data set [4] the target is T1, Xaa-Pro dipeptidase (Homo sapiens) (UniProt P12955).
T1 sequence (whole entry): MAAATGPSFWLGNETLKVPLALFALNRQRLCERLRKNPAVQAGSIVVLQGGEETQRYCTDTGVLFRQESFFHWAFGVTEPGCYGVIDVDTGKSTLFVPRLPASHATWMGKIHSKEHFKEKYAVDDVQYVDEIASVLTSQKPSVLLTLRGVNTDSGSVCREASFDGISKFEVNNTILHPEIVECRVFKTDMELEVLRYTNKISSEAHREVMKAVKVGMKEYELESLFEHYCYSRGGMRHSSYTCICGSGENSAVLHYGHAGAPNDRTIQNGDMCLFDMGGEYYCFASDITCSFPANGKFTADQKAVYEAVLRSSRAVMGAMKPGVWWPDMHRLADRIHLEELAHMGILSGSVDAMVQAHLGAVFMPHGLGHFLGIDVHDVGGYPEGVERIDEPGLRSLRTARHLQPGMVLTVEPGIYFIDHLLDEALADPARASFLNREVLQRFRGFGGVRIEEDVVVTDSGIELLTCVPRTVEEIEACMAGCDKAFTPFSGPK
Description: Activity of prolidase in human HeLa cells measured per gram of protein in presence of Cbz-pro. In kind it is cell-based. In a few lines: (§3)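 Cells were grown to 90% confluence, trypsinized, PBS-washed, and lysed in 1% Triton X-100/PBS. Lysate was spun 18,000 rpm, 30 min, 4 °C. Supernatant was activated 2 h at 37 °C with Tris–HCl/200 mM MnCl2/30 mM glutathione. 1 mM Pro-MTX was then added at 37 °C, sampled at 15, 30 and 60 min, and TFA-quenched. Proline was read colorimetrically; specific activity is per µg protein. Cbz-Pro inhibitor was equimolar.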

Data set [5] has as its target T1, Xaa-Pro dipeptidase (Homo sapiens). Description: Activity of prolidase in human HeLa cells measured per gram of protein. In kind it is cell-based. In a few lines: as §3
The target is the same in data set [6]. Description: Activity of prolidase in human Caco-2 cells measured per gram of protein in presence of Cbz-pro. In kind it is cell-based. In a few lines: as §3
Data set [7] has the same target. As to the kind of experiment: Activity of prolidase in human Caco-2 cells measured per gram of protein. In kind it is cell-based. In a few lines: as §3

In the case of `CN(Cc1cnc2nc(N)nc(N)c2n1)c1ccc(C(=O)N[C@@H](CCC(=O)O)C(=O)O)cc1` [METHOTREXATE], the EC50 with MDA-MB-231 stood at 80 µM; in the data set on Caco-2, 1.1 µM; with MCF7, 0.9 µM.
Regarding `CN(Cc1cnc2nc(N)nc(N)c2n1)c1ccc(C(=O)N[C@H](CCC(=O)O)C(=O)N2CCC[C@@H]2C(=O)O)cc1`, the Activity in the data set listed under Sus scrofa [1] was found to be 8.15 pmol/min; in the data set filed under Sus scrofa [2] it was 19 pmol/min; in [4], 0.19 pmol/min; in [5] it was 0.35 pmol/min; in data set [6] it was 0.28 pmol/min; in data set [7], 0.42 pmol/min. Further, in data set [3], the Stability result is “Stable”. In addition, the EC50 in the data set on MDA-MB-231 was determined as 11 µM; with Caco-2 it was 5.6 µM; in the data set on MCF7, 5.2 µM.

The values above are taken from ChEMBL document CHEMBL1221286, “Development of methotrexate proline prodrug to overcome resistance by MDA-MB-231 cells” (Bioorg Med Chem Lett, 2010).
